Source: PubChem
Shown are actives, neighbours in structure and some others; about 3.6% of the full set was active somewhere.
NadD block: inhibitors of Staphylococcus aureus NadD. AID 602399. purified NadD enzyme, colorimetric absorbance read-out. actives 0.78% (n = 360,000). inhibition, % at 20 µM; in the data active = inhibition above about 26%
SENP1 inh: SENP1 (human) catalytic domain inhibition | inhibition, % at 10 µM | Q9P0U3 | actives 0.21% (n = 360,000) | AID 624204 | recombinant SENP1 catalytic domain, CyPet-SUMO1-YPet FRET cleavage;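 active = inhibition at least 30% at 10 µM, raw YFP signal under a set limit, fluorescence ratio 0.5 to 1.5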
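material = recombinant human SENP1 catalytic domain, His6-tagged | quantity = 20 pM enzyme | reagent = 25 nM SUMO1 FRET substrate | compound dosing = 10 µM single point, 0.5% DMSO | timing = 50 min enzyme reaction, room temperature, light-protected | detection = FRET, CFP and YFP emission | control set = no-enzyme low, enzyme-DMSO high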
ATG4B inh: blocks human ATG4B protease cleavage of LC3 substrate; Q9Y4P1; ATG4B cleavage of LC3-PLA2, NBD-HPC fluorescence, 1 h; inhibition, % at 8.33 µM; actives 0.51% (n = 340,000); AID 504462; in the data active = inhibition above about 40%
NR3A LBD binder: NR3A (human) ligand-binding domain modulation; actives 2.5% (n = 340,000); Tm shift relative to glycine control, % at 25 µM; NR3A LBD differential scanning fluorimetry, Tm shift; 0% = protein alone, 100% = glycine-bound protein; AID 1259313;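 active = melting temperature shift of at least 10% of the positive control shift, at one fixed dose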
UCH37 inh: blocks the human deubiquitinase UCH37 | purified proteasome/UCH37, Ub-AMC cleavage fluorescence | inhibition, % (test concentration not listed) | Q9Y5K5 | actives 0.33% (n = 330,000);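 active = mean inhibition over replicate wells above about 20%, limit read from the data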
Target sequence (Q9Y5K5 whole entry, looked up): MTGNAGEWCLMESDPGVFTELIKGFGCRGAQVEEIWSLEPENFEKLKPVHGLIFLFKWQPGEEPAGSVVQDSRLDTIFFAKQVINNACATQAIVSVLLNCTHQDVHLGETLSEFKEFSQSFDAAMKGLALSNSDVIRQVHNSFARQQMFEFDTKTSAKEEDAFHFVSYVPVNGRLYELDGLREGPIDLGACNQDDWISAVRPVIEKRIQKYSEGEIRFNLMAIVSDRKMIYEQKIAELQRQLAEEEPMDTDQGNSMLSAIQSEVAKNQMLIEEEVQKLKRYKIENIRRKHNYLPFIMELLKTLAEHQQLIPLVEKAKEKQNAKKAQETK
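System: Proteasome-associated human UCH37 deubiquitinase; Input: 0.15 nM proteasome in added enzyme buffer; Also added: Ub-AMC substrate from 1 µM stock; Incubation: 30 min compound-proteasome preincubation then 25 min substrate reaction, room temperature; Detection: fluorescence, ex 355 nm, em 460 nm; Read-out: % inhibition of Ub-AMC cleavage fluorescence; Benchmarks: no-proteasome and no-compound wells.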
Numbers stand for hits.

What do the screens show for `Cc1nc2ccc(-c3nc4ccccc4o3)cc2[nH]1`?
NadD block: inactive; SENP1 inh: inactive; ATG4B inh: inactive; NR3A LBD binder: inactive; UCH37 inh: inactive

How did Cc1ccc(C(=O)N/N=C\c2ccc(-c3ccc(Cl)cc3)o2)cn1 do in these assays?
NadD block: inactive; SENP1 inh: inactive; ATG4B inh: inactive; NR3A LBD binder: 13.2

Results for C/C(=N/Nc1ccnc2cc(Cl)ccc12)c1ccc(O)cc1 ?
NadD block: inactive; SENP1 inh: inactive; ATG4B inh: inactive; NR3A LBD binder: 14

What do the screens show for `CN=C(Nc1ccc(Cl)cc1)c1cccc(C(F)(F)F)c1`?
NadD block: inactive; SENP1 inh: inactive; ATG4B inh: inactive; NR3A LBD binder: inactive; UCH37 inh: inactive

What do the screens show for `CCOC(=O)C1(CCC(C)=NNC(N)=O)CC(C)OC1=O` (stereo not given)?
UCH37 inh: inactive

How did O=[N+]([O-])c1ccc(-c2cnc(SC(c3ccccc3)c3ccccc3)[nH]2)cc1 do in these assays?
NadD block: inactive; SENP1 inh: inactive; ATG4B inh: inactive; NR3A LBD binder: 26; UCH37 inh: inactive

Results for COc1ccc(C(=O)n2nc(-c3ccccc3)nc2SC)cc1 ?
NadD block: inactive; SENP1 inh: inactive; ATG4B inh: inactive; NR3A LBD binder: 17; UCH37 inh: inactive

How did CCOc1ccc(NC(=O)c2ccc(NS(=O)(=O)c3cccs3)cc2)cc1 do in these assays?
NadD block: inactive; SENP1 inh: inactive; ATG4B inh: inactive; NR3A LBD binder: 23.9; UCH37 inh: inactive

Results for O=C(NN=Cc1ccncc1)c1nc(-c2ccccc2)n2c1CCCCC2 ?
UCH37 inh: inactive

What do the screens show for `Cc1cc(/C=C2\SC(=Nc3ccccc3)NC2=O)c(C)n1-c1ccc(S(N)(=O)=O)cc1`?
NadD block: 45.8; SENP1 inh: inactive; ATG4B inh: inactive; NR3A LBD binder: inactive; UCH37 inh: inactive

Results for O=C(c1cccc(S(=O)(=O)NCc2ccccc2)c1)N1CCN(Cc2ccccc2)CC1 ?
NadD block: inactive; SENP1 inh: inactive; ATG4B inh: inactive; NR3A LBD binder: 15; UCH37 inh: inactive

How did Cc1ccsc1C=NNS(=O)(=O)c1ccc([N+](=O)[O-])cc1 do in these assays?
UCH37 inh: inactive

How did Fc1ccc2nc(Nc3ccccc3)sc2c1 do in these assays?
NadD block: inactive; SENP1 inh: inactive; ATG4B inh: inactive; NR3A LBD binder: 19; UCH37 inh: inactive

What do the screens show for `O=C(Nc1cccc(Cl)c1)OCCOCCOC(=O)Nc1cccc(Cl)c1`?
NadD block: inactive; SENP1 inh: inactive; ATG4B inh: inactive; NR3A LBD binder: 36; UCH37 inh: inactive

Results for CN(C)S(=O)(=O)c1cccc(NC(=S)NN=CC(=O)c2ccccc2)c1 ?
UCH37 inh: inactive

What do the screens show for `Nc1nn2c(-c3ccccc3)cc(=O)[nH]c2c1N=Nc1ccc(Br)cc1`?
NadD block: 77; SENP1 inh: inactive; ATG4B inh: inactive; NR3A LBD binder: 25; UCH37 inh: inactive

Results for Cc1ccc(CN=c2c([N+](=O)[O-])nn(-c3ccc4c(c3)OCCO4)n2O)cc1 ?
NadD block: inactive; SENP1 inh: inactive; ATG4B inh: inactive; NR3A LBD binder: 13; UCH37 inh: inactive

Results for CN(C)c1ccc(/C=C/C(=O)c2ccc(O)cc2)cc1 ?
NadD block: inactive; SENP1 inh: inactive; ATG4B inh: inactive; NR3A LBD binder: 11.8

Results for C/C(=N/NC(=O)c1ccc(Cl)s1)c1ccc(NC(=O)COc2ccc(Cl)cc2)cc1 ?
NadD block: inactive; SENP1 inh: inactive; ATG4B inh: inactive; NR3A LBD binder: inactive

How did Cc1onc(-c2ccccc2)c1C(=O)ON=C(N)c1ccc([N+](=O)[O-])o1 do in these assays?
UCH37 inh: inactive

How did O=C(CNC(=O)c1cccc(Br)c1)N/N=C/c1cc(Br)cc(Br)c1O do in these assays?
NadD block: inactive; SENP1 inh: inactive; ATG4B inh: inactive; NR3A LBD binder: 17

How did O=C(CCCCCNC(=O)c1ccccc1)NN=Cc1ccccc1O do in these assays?
UCH37 inh: inactive
